Hits are enriched below; roughly 0.86% of the tested compounds scored in any of these assays.
iPSC survival up – increases survival of single human iPS cells; hiPSC single-cell survival, ATPlite luminescence; 100% = ROCK inhibitor wells, 0% = DMSO; survival enhancement, % at 20 µM; 360,000 compounds, 0.044% hits; AID 602274; in the data active = survival enhancement above about 18%;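 note: cells exposed to compounds for 16 hours before the ATP read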
APJ ag – activates the human apelin receptor APJ. P35414. CHO-K1 APJ PathHunter beta-arrestin, luminescence; 0% DMSO wells, 100% apelin. activation, % at 20 µM. 330,000 compounds, 0.11% hits;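 active = activation more than six SD over the plate average, tested at 20 µM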;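 note: 0% = DMSO alone and 100% = apelin-13 at 10 nM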
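Assay system: engineered CHO-K1 APJ arrestin reporter cells; Amount: 1000 CHO-K1 reporter cells seeded per well; Dosing: one dose, 20 µM compound, 1% DMSO; Times: compound stimulation 90 min at 25 °C, detection 60 min; Measured by: luminescent beta-gal fragment complementation, chemiluminescent substrate; Read-out: APJ–arrestin association signal; Controls: DMSO vs Apelin-13 10 nM.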
CCR6 antagonist – antagonists of human CCR6 receptor. P51684. CHO-K1 CCR6 PathHunter beta-arrestin, luminescence, CCL20-stimulated. inhibition, % at 20 µM. 340,000 compounds, 0.49% hits;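 active = compounds whose inhibition of the agonist-driven luminescence signal at 20 µM reaches about 50%, limit read from the data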;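 note: cells stimulated with CCL20 at 14 nM final; plate controls were DMSO with CCL20 for no effect and DMSO without agonist for full effect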
DAGLB inh – blocks human DAGLB lipase activity; Q8NCG7; inhibition, % at 5.17 µM; 340,000 compounds, 0.059% hits; HEK293T DAGLB membrane lysate, EnzChek fluorogenic substrate; in the data active = inhibition above about 34%;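 note: 0% = enzyme with vehicle and 100% = wells lacking enzyme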
Target sequence (Q8NCG7 whole entry, looked up): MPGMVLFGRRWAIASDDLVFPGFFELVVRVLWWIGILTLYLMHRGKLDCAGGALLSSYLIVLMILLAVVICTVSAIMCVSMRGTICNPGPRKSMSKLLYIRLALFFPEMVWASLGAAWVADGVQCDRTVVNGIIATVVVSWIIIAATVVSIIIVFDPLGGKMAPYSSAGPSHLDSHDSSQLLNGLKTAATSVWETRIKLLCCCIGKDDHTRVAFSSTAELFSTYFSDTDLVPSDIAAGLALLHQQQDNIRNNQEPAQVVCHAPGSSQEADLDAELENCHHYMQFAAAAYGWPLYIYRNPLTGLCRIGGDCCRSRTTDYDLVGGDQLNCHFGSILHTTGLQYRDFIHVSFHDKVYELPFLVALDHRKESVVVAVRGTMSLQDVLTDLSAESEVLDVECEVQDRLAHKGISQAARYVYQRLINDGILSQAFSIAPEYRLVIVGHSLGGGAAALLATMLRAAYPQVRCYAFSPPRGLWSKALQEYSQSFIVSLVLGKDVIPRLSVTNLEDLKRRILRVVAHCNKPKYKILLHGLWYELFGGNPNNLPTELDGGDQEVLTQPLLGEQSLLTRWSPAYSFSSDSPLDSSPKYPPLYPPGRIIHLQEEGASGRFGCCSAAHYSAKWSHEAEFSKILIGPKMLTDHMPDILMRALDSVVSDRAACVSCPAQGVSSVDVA
CXCR6 block – CXCR6 (human) receptor inhibition | O00574 | AID 602244 | 360,000 compounds, 0.36% hits | inhibition, % at 20 µM | CHO-K1 PathHunter CXCR6 beta-arrestin, luminescence; in the data active = inhibition above about 34%, passing the limit was not always enough;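 note: antagonist mode with CXCL16 agonist at 10 nM final; 0% = 10 nM CXCL16 with DMSO and 100% = unstimulated wells without agonist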
APJ antag – APJ receptor antagonism; P35414; CHO-K1 APJ beta-arrestin complementation, luminescence; inhibition, % at 20 µM; 330,000 compounds, 0.32% hits; AID 2521;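 active = inhibition above about 40% at 20 µM, limit read from the data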;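 note: cells challenged with 10 nM apelin-13 agonist together with compound; plate controls were apelin-13 plus DMSO wells for no effect and DMSO wells lacking apelin-13 for full effect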
DAGLB confirm – DAGLB (human) inhibition, confirmation screen. inhibition, % at 5.17 µM. HEK293T DAGLB membrane lysate, EnzChek fluorogenic substrate. shares compounds with DAGLB inh. AID 504445. 190 compounds, 73% hits;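 active = mean inhibition over triplicate wells above a set limit taken from the primary lipase screen, cut at about 34% in these data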;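 note: 0% = DAGLB with DMSO and 100% = wells lacking DAGLB enzyme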
CXCR6 confirm – confirmation of human CXCR6 receptor antagonists; shares compounds with CXCR6 block; CHO-K1 CXCR6 PathHunter beta-arrestin, luminescence; inhibition, % at 20 µM; 700 compounds, 65% hits; AID 602409;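 active = mean inhibition over four retests above 40%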;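 note: receptor stimulated with 10 nM CXCL16 agonist; beta-galactosidase fragment complementation upon beta-arrestin recruitment to receptor; plate controls were CXCL16 plus DMSO for no effect and DMSO without CXCL16 for full effect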
* hit, by the source's call; / = not tested or not shown.

SMILES	iPSC survival up	APJ ag	CCR6 antagonist	DAGLB inh	CXCR6 block	APJ antag	CXCR6 confirm	others
CCOc1cc(/C=C2\N=C(SCC)SC2=O)cc([N+](=O)[O-])c1OC(C)=O	2	-12	55*	50*	45*	36	59*	DAGLB confirm=37*
COC(C(=O)Nc1ccnn1C1CCN(C(=O)c2cccc(F)c2)CC1)c1ccccc1 (stereo not drawn)	0	-3	-1	1	6	-3	/
CCN1C(=O)[C@H]2[C@@H](c3ccc(C(F)(F)F)cc3)N[C@]3(CCCN(Cc4ccco4)C3=O)[C@H]2C1=O	2	/	/	-2	55*	/	-8
CC(C)(C)c1ccc(OCC(=O)Nc2ccncc2)cc1	-1	-2	-3	-1	41*	-2	16
COc1ccc(C2/C=C\CN(C(=O)c3ccc(C)cc3)[C@H](Cc3ccccc3)C(=O)N2Cc2ccc(F)cc2)cc1 (stereo partly drawn)	-3	-2	20	40*	7	29	/	DAGLB confirm=39*
Cc1ccc(OCC(=O)OCC(=O)NC2CCS(=O)(=O)C2)cc1C (stereo not drawn)	4	/	/	-1	-6	/	/
O=C(C=Cc1ccccn1)c1ccccc1O	-3	/	74*	-2	57*	/	60*
Cc1ccccc1-n1nnnc1SCC(=O)NC1CC1	1	-2	11	0	10	1	/
O=C(O)c1ccccc1NS(=O)(=O)c1ccc(NNC(=S)Nc2ccc(OC(F)F)cc2)c([N+](=O)[O-])c1	0	/	53*	52*	35*	/	/	DAGLB confirm=67*
CCCOc1ccc(C(=O)NNC(=S)NC(=O)c2cc(-c3ccc(Cl)cc3)nc3ccccc23)cc1	1	-8	43	39*	45*	30	37	DAGLB confirm=90*
CN(C)S(=O)(=O)Nc1ccc(Cc2ccncc2)cc1	3	/	/	-3	-10	/	/
CCC(=O)N1CCN(c2ccc(NC(=O)COc3ccccc3Cl)cc2)CC1	0	-1	8	2	6	14	/
Cc1ccc(Oc2ccccc2NC(=O)CN2C(=O)NC3(CCCC3)C2=O)cc1	1	1	-7	-3	43*	-1	10
Cc1ccc(S(=O)(=O)c2ccc([N+](=O)[O-])cn2)cc1	1	2	/	-4	55*	27	74*
COc1ccc2nc(-n3c(O)c(C4=c5ccccc5=NC4=O)[nH]c3=S)sc2c1	0	/	78*	52*	64*	/	52*	DAGLB confirm=80*
CCc1ccc(C(=O)NNc2ccc(F)cc2)cc1	0	-8	16	-3	14	30	/
O=c1cc(-c2ccccc2Cl)oc2c(NS(=O)(=O)c3cc(Cl)cc(Cl)c3O)ccc(O)c12	-1	-1	18	41*	1	-59	/	DAGLB confirm=38*
CC(=O)c1cccc(NC(=O)CC2S/C(=N/N=C/c3cccs3)NC2=O)c1 (stereo not drawn)	0	-3	7	1	-8	9	/
O=C1S/C(=C\c2ccc(O)c([N+](=O)[O-])c2)C(=O)N1c1ccccc1Cl	0	-4	30	36*	38	33	/	DAGLB confirm=45*
CC1CCCCN1C(=O)C1COc2ccccc2O1 (stereo not drawn)	0	1	20	-2	-18	-1	/
CN(C(=O)c1cccc(S(=O)(=O)N2CCOCC2)c1)c1c(N)n(Cc2ccccc2)c(=O)[nH]c1=O	6	-4	13	-2	-4	17	/
CCC(CC)C(=O)N(C)c1c(C)nc2c(OCc3ccc(Cl)cc3Cl)cccn12	0	/	/	/	51*	/	24
Cc1ccc(C2=C(O)C(=O)C(c3ccc(C)cc3)=C(O)C2=O)cc1	0	/	17	60*	10	/	/	DAGLB confirm=25
COc1cccc(NC(=O)c2ccc(N3C(=O)C4CCC(C)CC4C3=O)cc2)c1 (stereo not drawn)	0	5	5	-1	-11	-7	/
CCN1C(=O)[C@H]2[C@@H](c3ccc(OC)cc3)N[C@]3(CCCN(Cc4ccc(OC)cc4)C3=O)[C@H]2C1=O	6	/	/	2	0	/	/
SMILES	iPSC survival up	APJ ag	CCR6 antagonist	DAGLB inh	CXCR6 block	APJ antag	CXCR6 confirm	others
N#C/C(=C/c1ccc(O)c(O)c1)C(=O)NCc1ccc(Cl)cc1	0	-2	31	45*	24	2	/	DAGLB confirm=24
O=C1/C(=C/c2cccc(O)c2)SC(=S)N1CC1CCCO1 (stereo not drawn)	0	-4	7	0	6	8	/
CCN(CC)CC(C)(C)C(=O)/C=C/c1ccc(/C=C/C(=O)C(C)(C)CN(CC)CC)cc1	0	/	113*	-3	98*	/	95*
O=S1(=O)CCN(CCCCc2ccccc2)CC1	0	/	/	0	-7	/	/
Cc1cc(C)c(C(=O)N2CCC(N3CCC(C(=O)NC(C)C)CC3)CC2)o1	0	5	13	1	4	-1	/
O=C(c1ccc2c(=O)n(Cc3ccccc3Cl)c(=S)[nH]c2c1)N1CCCC1	0	-5	16	3	10	15	/
O=C(CCNc1ccc(F)cc1)c1cc2ccccc2o1	-1	-1	5	-6	-1	-17	/
CC(=O)NCCOc1nc(N(C)C)nc(N2CCOCC2)n1	1	8	-9	1	1	20	/
O=C(Nc1ccccc1)c1nnsc1S(=O)c1ccc(Cl)cc1 (stereo not drawn)	-4	-4	101*	-4	89*	21	97*
CC1(CCC(=O)N2CCCC(N3CCN(c4cccc(C(F)(F)F)c4)CC3)C2)CC1 (stereo not drawn)	1	-7	28	-3	6	-7	/
CCOC(=O)c1c(NC(=O)c2ccn(CC)n2)sc2c1CCC2	2	-2	12	-9	6	4	/
NNC(=O)c1cccc(COc2ccc3c(c2)CCC3)c1	-1	2	7	-9	49*	8	-2
O=[N+]([O-])c1ccc(N2CCN(c3cccc(Cl)c3)CC2)cn1	0	-5	18	1	-7	9	/
CCOc1ccc(CCNC(=O)C2=C(C)C(=O)OC23CCCCC3)cc1OCC	3	-2	14	-1	6	2	/
CCN(CC(=O)NC(C)(C)C)Cc1nc2c(Br)cc(Br)cc2c(=O)[nH]1	-1	-5	/	0	54*	-12	56*
Cc1noc(C)c1NC(=O)Nc1cccc2c1O[C@H](CN(C)S(=O)(=O)c1cn(C)cn1)[C@@H](C)CN([C@H](C)CO)C2=O	-1	1	11	-3	45*	-6	3
O=[N+]([O-])c1c(NCCO)cc(N2CCCCCC2)c2nonc12	-1	-3	20	1	10	20	/

Source: PubChem BioAssay
